# According to ChEMBL document CHEMBL2434856, “Synthesis and in vitro and in vivo evaluation of antimalarial polyamines” (Eur J Med Chem, 2013):
# The source made the active and inactive calls. The rule behind the calls is not given here.
# Assays:
# [1] = Selectivity index, ratio of IC50 for rat L6 cells to IC50 for erythrocytic stage of chloroquine and pyrimethamine-resistant Plasmodium falciparum K1; assay type: toxicity, cell-based; conditions: read-out: Ratio IC50
# Procedure, shortened: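 Selectivity index calculated as the IC50 against rat L6 skeletal myoblasts divided by the IC50 against the erythrocytic stage of P. falciparum K1, both in µM. Chloroquine served as the positive control in the parasite assay. IC50 values are means of duplicate assays.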
# Plasmodium falciparum = assay: Antimalarial activity against erythrocytic stage of chloroquine and pyrimethamine-resistant Plasmodium falciparum K1; assay type: functional, organism-based
# Procedure, shortened: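 P. falciparum K1 (chloroquine- and pyrimethamine-resistant), erythrocytic stage, growth inhibition read as IC50 in µM. Chloroquine served as the positive control. Values are means of duplicate assays.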
# L6 = assay: Cytotoxicity against rat L6 cells; assay type: cell-based
# Procedure, shortened: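 Rat skeletal myoblast L6 cell line, tested alongside the P. falciparum K1 assay so that a selectivity index (IC50 L6 / IC50 Pf) could be derived. Read-out is IC50 in µM, reported as the mean of duplicate assays.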
# Plasmodium berghei [2] = assay: Antimalarial activity against GFP-transfected Plasmodium berghei ANKA infected in NMRI mouse assessed as increase of mean survival time at 20 mg/kg, ip qd for 4 days
# Mus musculus [3] = assay: Acute toxicity in NMRI mouse infected with GFP-transfected Plasmodium berghei ANKA at 100 mg/kg, ip; assay type: organism-based; design: dose 100 mg/kg, route intraperitoneal; conditions: in vivo
# Plasmodium berghei [4] = assay: Antimalarial activity against GFP-transfected Plasmodium berghei ANKA infected in NMRI mouse assessed as reduction of parasitaemia at 20 mg/kg, ip qd for 4 days
# Plasmodium berghei [5] = assay: Antimalarial activity against GFP-transfected Plasmodium berghei ANKA infected in NMRI mouse assessed as increase of mean survival time at 50 mg/kg, ip qd for 4 days
# Mus musculus [6] = assay: Acute toxicity in NMRI mouse infected with GFP-transfected Plasmodium berghei ANKA at 150 mg/kg, ip; assay type: organism-based; design: dose 150 mg/kg, route intraperitoneal; conditions: in vivo
# Plasmodium berghei [7] = assay: Antimalarial activity against GFP-transfected Plasmodium berghei ANKA infected in NMRI mouse assessed as reduction of parasitaemia at 50 mg/kg, ip qd for 4 days
# Plasmodium berghei [8] = assay: Antimalarial activity against GFP-transfected Plasmodium berghei ANKA infected in NMRI mouse assessed as reduction of parasitaemia at 30 mg/kg, ip qd for 4 days; design: scale not given: the % may be the effect or the level left; conditions: route intraperitoneal
# Plasmodium berghei [9] = assay: Antimalarial activity against GFP-transfected Plasmodium berghei ANKA infected in NMRI mouse assessed as increase of mean survival time at 30 mg/kg, ip qd for 4 days
SMILES,selectivity ratio [1],IC50 (Plasmodium falciparum) [nM],IC50 (L6) [nM],further results
CC(C)(C)OC(=O)N(CCCCCCCCCCCCN(CCCNC(=O)c1ccccc1)C(=O)OC(C)(C)C)CCCNC(=O)c1ccccc1,52,160,8300,
O=C(CCc1ccccc1)NCCCNCCCCCCCCCCCCNCCCNC(=O)CCc1ccccc1,95,73,6900,
COc1ccc(CCC(=O)NCCCN(CCCCCCCCCCCCN(CCCNC(=O)CCc2ccc(OC)c(OC)c2)C(=O)OC(C)(C)C)C(=O)OC(C)(C)C)cc1OC,38,66,2500,
O=C(Cc1ccccc1)NCCCNCCCCCCCCNCCCNC(=O)Cc1ccccc1,4930,15,74000,Activity (Plasmodium berghei [2]): inactive; Activity (Mus musculus [3]): Toxic; Activity (Plasmodium berghei [4]): inactive
COc1ccc(OC)c(C(=O)NCCCN(CCCCCCCCCCCCN(CCCNC(=O)c2cc(OC)ccc2OC)C(=O)OC(C)(C)C)C(=O)OC(C)(C)C)c1,10,180,1800,
O=C(CCc1ccccc1O)NCCCNCCCCNCCCNC(=O)CCc1ccccc1O,5700,15,86000,Activity (Plasmodium berghei [5]): inactive; Activity (Mus musculus [6]): Non-toxic; Activity (Plasmodium berghei [7]): inactive
COc1ccc(OC)c(C(=O)NCCCNCCCCNCCCNC(=O)c2cc(OC)ccc2OC)c1,81,930,75000,
COc1ccc(CC(=O)NCCCN(CCCCCCCCCCCCN(CCCNC(=O)Cc2ccc(OC)cc2)C(=O)OC(C)(C)C)C(=O)OC(C)(C)C)cc1,22,210,4700,
CC(C)(C)OC(=O)N(CCCCCCCCCCCCN(CCCNC(=O)Cc1ccccc1)C(=O)OC(C)(C)C)CCCNC(=O)Cc1ccccc1,32,260,8200,
O=C(Cc1ccccc1O)NCCCNCCCCCCCCCCCCNCCCNC(=O)Cc1ccccc1O,4880,8.6,42000,
CC(C)(C)OC(=O)N(CCCCCCCCCCCCN(CCCNC(=O)CCc1ccccc1O)C(=O)OC(C)(C)C)CCCNC(=O)CCc1ccccc1O,28,130,3600,
COc1ccc(OC)c(CCC(=O)NCCCNCCCCNCCCNC(=O)CCc2cc(OC)ccc2OC)c1,16200,6.1,99000,
COc1ccc(OC)c(CC(=O)NCCCNCCCCCCCCCCCCNCCCNC(=O)Cc2cc(OC)ccc2OC)c1,121,190,23000,
COc1ccc(OC)c(C(=O)NCCCNCCCCCCCCCCCCNCCCNC(=O)c2cc(OC)ccc2OC)c1,5.6,390,2200,
CC(C)(C)OC(=O)N(CCCCCCCCCCCCN(CCCNC(=O)Cc1ccccc1O)C(=O)OC(C)(C)C)CCCNC(=O)Cc1ccccc1O,59,170,10000,
CC(C)(C)OC(=O)N(CCCCCCCCN(CCCNC(=O)Cc1ccccc1O)C(=O)OC(C)(C)C)CCCNC(=O)Cc1ccccc1O,22,730,16000,
COc1ccc(OC)c(CCC(=O)NCCCN(CCCCCCCCCCCCN(CCCNC(=O)CCc2cc(OC)ccc2OC)C(=O)OC(C)(C)C)C(=O)OC(C)(C)C)c1,13,180,2300,
COc1ccc(CCC(=O)NCCCNCCCCNCCCNC(=O)CCc2ccc(OC)c(OC)c2)cc1OC,160,460,73000,
O=C(CCc1ccccc1)NCCCNCCCCNCCCNC(=O)CCc1ccccc1,910,100,91000,

SMILES,selectivity ratio [1],IC50 (Plasmodium falciparum) [nM],IC50 (L6) [nM],further results
COc1ccc(OC)c(CCC(=O)NCCCNCCCCCCCCCCCCNCCCNC(=O)CCc2cc(OC)ccc2OC)c1,59,110,6500,
COc1ccc(OC)c(CC(=O)NCCCN(CCCCCCCCCCCCN(CCCNC(=O)Cc2cc(OC)ccc2OC)C(=O)OC(C)(C)C)C(=O)OC(C)(C)C)c1,14,160,2200,
COc1ccc(CCC(=O)NCCCNCCCCCCCCCCCCNCCCNC(=O)CCc2ccc(OC)c(OC)c2)cc1OC,803,71,57000,
COc1ccc(OC)c(CC(=O)NCCCNCCCCCCCCNCCCNC(=O)Cc2cc(OC)ccc2OC)c1,5080,12,61000,
CC(C)(C)OC(=O)N(CCCCCCCCCCCCN(CCCNC(=O)CCc1ccccc1)C(=O)OC(C)(C)C)CCCNC(=O)CCc1ccccc1,17,240,4000,
O=C(NCCCNCCCCCCCCCCCCNCCCNC(=O)c1ccccc1O)c1ccccc1O,6.6,380,2500,
O=C(NCCCNCCCCNCCCNC(=O)c1ccccc1)c1ccccc1,200,450,89000,
COc1ccccc1CC(=O)NCCCN(CCCCCCCCCCCCN(CCCNC(=O)Cc1ccccc1OC)C(=O)OC(C)(C)C)C(=O)OC(C)(C)C,5.9,460,2700,
O=C(Cc1ccccc1)NCCCNCCCCCCCCCCCCNCCCNC(=O)Cc1ccccc1,138,160,22000,
COc1ccc(OC)c(CC(=O)NCCCN(CCCCCCCCN(CCCNC(=O)Cc2cc(OC)ccc2OC)C(=O)OC(C)(C)C)C(=O)OC(C)(C)C)c1,40,48,1900,
CC(C)(C)OC(=O)N(CCCCCCCCN(CCCNC(=O)Cc1ccccc1)C(=O)OC(C)(C)C)CCCNC(=O)Cc1ccccc1,18,470,8600,
COc1ccc(CC(=O)NCCCNCCCCCCCCCCCCNCCCNC(=O)Cc2ccc(OC)cc2)cc1,95,200,19000,
O=C(CCc1ccccc1O)NCCCNCCCCCCCCCCCCNCCCNC(=O)CCc1ccccc1O,6530,9.5,62000,
COc1ccccc1CC(=O)NCCCNCCCCCCCCCCCCNCCCNC(=O)Cc1ccccc1OC,269,78,21000,
CC(C)(C)OC(=O)N(CCCCCCCCCCCCN(CCCNC(=O)c1ccccc1O)C(=O)OC(C)(C)C)CCCNC(=O)c1ccccc1O,186,500,93000,
O=C(NCCCNCCCCCCCCCCCCNCCCNC(=O)c1ccccc1)c1ccccc1,43,160,6900,
O=C(Cc1ccccc1O)NCCCNCCCCCCCCNCCCNC(=O)Cc1ccccc1O,42300,1.3,55000,
O=C(Cc1ccccc1O)NCCCNCCCCNCCCNC(=O)Cc1ccccc1O,,,,Activity (Mus musculus [6]): Toxic; Activity (Plasmodium berghei [8]): 27.9%; Activity (Plasmodium berghei [9]): inactive
O=C(NCCCNCCCCNCCCNC(=O)c1ccccc1O)c1ccccc1O,44,1900,83000,
